Data set [1] addresses T1, Estrogen receptor (Homo sapiens, UniProt P03372).
T1 sequence (P03372 whole entry): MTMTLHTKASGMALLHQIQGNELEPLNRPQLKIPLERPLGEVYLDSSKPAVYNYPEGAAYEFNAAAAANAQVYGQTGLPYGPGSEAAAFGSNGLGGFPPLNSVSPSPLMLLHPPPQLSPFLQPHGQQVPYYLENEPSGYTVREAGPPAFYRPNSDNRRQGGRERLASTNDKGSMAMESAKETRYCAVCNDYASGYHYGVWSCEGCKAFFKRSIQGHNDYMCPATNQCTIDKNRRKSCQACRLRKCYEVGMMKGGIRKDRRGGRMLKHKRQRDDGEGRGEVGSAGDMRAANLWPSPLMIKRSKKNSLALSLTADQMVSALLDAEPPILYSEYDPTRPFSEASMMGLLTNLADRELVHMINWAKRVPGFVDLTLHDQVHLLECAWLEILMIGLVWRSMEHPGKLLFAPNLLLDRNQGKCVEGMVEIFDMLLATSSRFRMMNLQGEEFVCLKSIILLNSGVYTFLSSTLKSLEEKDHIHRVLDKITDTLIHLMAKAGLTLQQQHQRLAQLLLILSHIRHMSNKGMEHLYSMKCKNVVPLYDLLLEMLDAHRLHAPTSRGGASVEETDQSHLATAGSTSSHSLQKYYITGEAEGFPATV
As to the kind of experiment: Displacement of fluorescent labelled fluormone ES2 from human recombinant GST tagged ER alpha LBD ( 282 to 595 residues) expressed in baculovirus infected insect cells incubate for 20 mins measured after 1 hr by TR-FRET Lanthascreen assay. Put shortly: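 ER binding was reported as n ≥ 2 determinations, with SEM within 0.3 log units.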
(In TR-FRET formats the signal depends on donor and acceptor labels being close together.)

Data set [2] can be described thus: Intrinsic clearance in human microsome assessed as rate of metabolism. Particulars: microsomes. It is filed as ADME. The procedure, abridged: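 Compound from a DMSO stock was incubated with human liver microsomes. Rate of metabolism is expressed in μL/min/mg.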
Data set [3] can be described thus: Lipophilicity, log D of compound at pH 7.4 by shake-flask method. The settings on record: buffer. It is filed as physicochemical. Put shortly:
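logD at pH 7.4 was measured by the shake-flask method.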

The target of data set [4] is T1, Estrogen receptor. Put plainly: Induction of ERalpha degradation in human MCF7 cells incubated for 18 to 22 hrs by immuno-fluorescence assay. It is filed as cell-based.
Data set [5] deals with T2, Estrogen receptor (Homo sapiens) (UniProt P03372).
T2 sequence (whole entry): T1 sequence (P03372 whole entry)
Put plainly: Induction of ERalpha degradation in human MCF7 cells at 0.1 uM incubated for 18 to 22 hrs immuno-fluorescence assay relative to control. It is filed as cell-based.

Data set [6] in a line: Intrinsic clearance in rat hepatocytes assessed rate of metabolism per 10^6 cells. It is filed as ADME, cell-based, Hepatocyte. The settings on record: read-out: CLH. The procedure, abridged:
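Compound from a DMSO stock was incubated with isolated rat hepatocytes diluted to 1 × 10^6 cells/mL. Rate of metabolism is expressed in μL/min/10^6 cells.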

A short description of data set [7]: Fraction unbound in human plasma by equilibrium dialysis method. It is filed as ADME, cell-free. Put shortly: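 Binding was measured by equilibrium dialysis in 10% human plasma, with compound added from a DMSO stock.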
Data set [8] is described as follows: Clearance in rat plasma at 0.5 mg/kg, iv and 1 mg/kg, po. It is filed as ADME, organism-based. The procedure, abridged:
(§1)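 Rats were given 0.5 mg/kg IV in 5% DMSO:95% hydroxylpropyl β-cyclodextrin or 10% DMA:90% Captisol, and 1 mg/kg orally as a 0.1% HMPC/tween suspension or a 10% DMSO:90% cyclodextrin solution. Plasma clearance, Vdss and half-life came from the IV arm; AUC came from the oral arm; bioavailability F (%) was also reported.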

Data set [9] in a line: Oral bioavailability in rat at 1 mg/kg. It is filed as ADME, organism-based. The settings on record: in vivo. The procedure, abridged: as §1
A short description of data set [10]: Half-life in rat at 0.5 mg/kg, iv. It is filed as ADME, organism-based. The settings on record: in vivo. The procedure, abridged:
as §1

Data set [11] can be described thus: Volume of distribution at steady state in rat at 0.5 mg/kg or 1 mg/kg, […]. It is filed as ADME, organism-based. The settings on record: in vivo.
Data set [12] can be described thus: AUC in rat at 1 mg/kg, po. It is filed as ADME, organism-based. Also on record: dose 1 mg/kg. The settings on record: in vivo. The procedure, abridged: as §1
A short description of data set [13]: Efflux ratio of intrinsic permeability from basolateral to apical side over apical to basolateral side in human Caco2 cells at 7.4:7.4 apical: basolateral pH at 10 uM. It is filed as ADME, cell-based. The settings on record: Caco-2, pH 7.4. (In general: Passage across Caco-2 layers is used to estimate intestinal permeability.)
Data set [14] deals with T2, Estrogen receptor (Homo sapiens). As to the kind of experiment: Induction of ERalpha degradation in human CAMA-1 cells at 0.1 uM incubated for 18 to 22 hrs Western blot assay relative to fulvestrant. It is filed as cell-based. The procedure, abridged: (§2)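 Western blot read-out of ERα protein loss in MCF-7 and CAMA-1 breast cancer cells treated with compound at 0.1 μM. Degradation expressed as percentage relative to fulvestrant.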

Data set [15] has the same target. As to the kind of experiment: Induction of ERalpha degradation in human MCF7 cells at 0.1 uM incubated for 18 to 22 hrs Western blot analysis relative to fulvestrant. It is filed as cell-based. Put shortly: as §2
For orientation: A western blot detects proteins with antibodies after separation by electrophoresis.

Structures are written as SMILES. Bounds are passed on as bounds.

Here are results for twelve compounds from ChEMBL document CHEMBL4725497, “Addition of Fluorine and a Late-Stage Functionalization (LSF) of the Oral SERD AZD9833” (ACS Med Chem Lett, 2020).

Broadly, the IC50 is the point on the concentration scale where inhibition reaches its midpoint. By microsomal CLint is commonly meant the capacity of the preparation to metabolise the compound, expressed as a volume cleared per time. As usually defined, the logD is the decadic logarithm of the distribution of all forms, ionised or not, between an organic phase and buffer at a given pH. Low values mean lower lipophilicity, high ones higher lipophilicity. Turning to `C[C@@H]1Cc2c(c(O)cc3[nH]ncc23)[C@@H](c2ccc(NC3CN(CCCF)C3)cn2)N1CC(F)(F)F`, the IC50 on Estrogen receptor [1] is 39.8 nM; on Estrogen receptor [4] it was 126 nM. Besides, in data set [2], the microsomal CLint was determined as 5 µL/min/mg. For the same compound, the logD in [3] was 2.3. In [5], this compound returned an Activity above 80%. In addition, the hepatocyte CLint in [6] is 11 µL/min/1e6 cells.

As usually defined, the fraction unbound is free concentration divided by total concentration. Read a low fraction unbound as little free substance. With `C[C@@H]1Cc2c(cc(F)c3[nH]ncc23)[C@@H](c2ccc(NC3CN(CCCF)C3)cn2)N1CC(F)(F)F`, the IC50 was 0.501 nM on Estrogen receptor [1] and 0.2 nM against Estrogen receptor [4]. The microsomal CLint in data set [2] worked out at 19 µL/min/mg. Further, the logD in data set [3] came out at 3.2. This compound came in with an Activity in data set [5] of 98%. Besides, the hepatocyte CLint in data set [6] came out at 20 µL/min/1e6 cells. The same compound gave a fraction unbound in data set [7] of 0.14.

The bioavailability is dose-corrected exposure relative to a reference, in per cent. One may read the half-life as the time needed for the level to fall by half in the phase considered. The low end stands for rapid decline, the high end for slow decline. The AUC is concentration integrated over time. On to `C[C@@H]1Cc2c(ccc3[nH]ncc23)[C@@H](c2ccc(NC3CN(CCCF)C3)c(F)n2)N1CC(F)(F)F`, for which, in data set [8], the clearance amounted to 65 mL/min/kg. In addition, the microsomal CLint in [2] came out at 20 µL/min/mg. Further, in data set [3], the logD came out at 3. The same compound had a bioavailability in data set [9] of 34%. In data set [5], this compound returned an Activity of 98%. The half-life in data set [10] is 1.9 h. Further, in [11], the Vdss came out at 7.7 L/kg. Besides, the hepatocyte CLint in [6] amounted to 36 µL/min/1e6 cells. Further, the AUC in data set [12] is 0.22 µM·h. This compound also gave a fraction unbound in data set [7] of 0.16.

`C[C@@H]1Cc2c(ccc3[nH]nc(F)c23)[C@@H](c2ccc(NC3CN(CCCF)C3)c(F)n2)N1CC(F)(F)F`: the IC50 at Estrogen receptor [1] was 1 nM; against Estrogen receptor [4], 0.0501 nM. Moreover, the microsomal CLint in [2] is 44 µL/min/mg. This compound yielded an Activity in [5] of 99%. In data set [6], the hepatocyte CLint amounted to 10 µL/min/1e6 cells. Also, the fraction unbound in data set [7] was 0.068.

Broadly, the efflux ratio is a quotient of directional permeabilities that is used to spot active efflux. In turn, `C[C@@H]1Cc2c(ccc3[nH]nc(F)c23)[C@@H](c2ncc(NC3CN(CCCF)C3)cc2F)N1CC(F)(F)F` had a clearance in data set [8] of 24 mL/min/kg. Besides, the IC50 at Estrogen receptor [1] is 1.26 nM. In data set [2], the microsomal CLint came out at 34 µL/min/mg. The same compound had a bioavailability in data set [9] of 60%. This compound showed an Activity in data set [5] of 99%. In data set [13], the efflux ratio at 10 µM is 1.4. Besides, the half-life in [10] was 9.6 h. Moreover, the Vdss in [11] was determined as 17 L/kg. Besides, the hepatocyte CLint in data set [6] amounted to 10 µL/min/1e6 cells. This compound also came in with an AUC in data set [12] of 0.76 µM·h. This compound had a fraction unbound in [7] of 0.054.

For `C[C@@H]1Cc2c(ccc3[nH]ncc23)[C@@H](c2ccc(NC3CN(CCCF)C3)cn2)N1CC(F)F`, in data set [2], the microsomal CLint turned out to be 28 µL/min/mg. This compound displayed an Activity in data set [5] of 99%.

In the case of `C[C@@H]1Cc2c(c(F)cc3[nH]ncc23)[C@@H](c2ccc(NC3CN(CCCF)C3)cn2)N1CC(F)(F)F`, the IC50 is 15.8 nM on Estrogen receptor [1] and 5.01 nM against Estrogen receptor [4]. Also, in data set [2], the microsomal CLint was 8 µL/min/mg. Besides, the logD in data set [3] came out at 2.7. In [5], the Activity is 95%. In addition, the hepatocyte CLint in data set [6] was 11 µL/min/1e6 cells. The fraction unbound in [7] is 0.19.

Consider `COc1cc2[nH]ncc2c2c1[C@@H](c1ccc(NC3CN(CCCF)C3)cn1)N(CC(F)(F)F)[C@H](C)C2`, for which the IC50 on Estrogen receptor [1] was 501 nM; against Estrogen receptor [4], 2.51 nM. The microsomal CLint in [2] came to 26 µL/min/mg. The logD in data set [3] is 2.4. Further, the Activity in data set [5] is 40%. The hepatocyte CLint in data set [6] stood at 6 µL/min/1e6 cells. In data set [7], the fraction unbound turned out to be 0.32.

For `C[C@@H]1Cc2c(ccc3[nH]ncc23)[C@@H](c2ccc(NC3CN(CCCF)C3)cn2)N1CC(F)(F)F` [CAMIZESTRANT], the microsomal CLint in data set [2] was 12 µL/min/mg. In [3], the logD turned out to be 2.9. Besides, the Activity in data set [14] is 98%; in [5], 99%; in data set [15], 95%.

`FCCCN1CC(Nc2ccc([C@@H]3c4ccc5[nH]ncc5c4C[C@@H](C(F)F)N3CC(F)F)nc2)C1`: the microsomal CLint in data set [2] amounted to 34 µL/min/mg. Moreover, the Activity in [5] was found to be 97%. Further, the hepatocyte CLint in [6] is 32 µL/min/1e6 cells. In [7], this compound yielded a fraction unbound of 0.28.

As for `C[C@@H]1Cc2c(ccc3[nH]ncc23)[C@@H](c2ncc(NC3CN(CCCF)C3)cc2F)N1CC(F)(F)F`, the values for the IC50 at Estrogen receptor [1] and at Estrogen receptor [4] were 2 nM and 0.251 nM, respectively. The microsomal CLint in data set [2] was 19 µL/min/mg. The compound also yielded a logD in data set [3] of 3. Also, the Activity in data set [14] was 98%; in data set [5], 98%; in data set [15], 96%. In addition, the efflux ratio at 10 µM in data set [13] was 7. In [6], the hepatocyte CLint amounted to 24 µL/min/1e6 cells. In [7], this compound had a fraction unbound of 0.16.

`C[C@@H]1Cc2c(ccc3[nH]ncc23)[C@@H](c2ncc(NC3CN(CCCF)C3)cc2F)N1CC(F)(F)CF`: the microsomal CLint in data set [2] stood at 26 µL/min/mg. This compound also had an Activity in [5] of 98%. The hepatocyte CLint in data set [6] was 55 µL/min/1e6 cells.
